Here are results for 2 molecules from ChEMBL document CHEMBL1649483, “Molecular analysis of the gyrA and gyrB quinolone resistance-determining regions of fluoroquinolone-resistant Clostridium difficile mutants selected in vitro” (2009).

Converted amounts (≈) assume the structure as drawn. A value given as a limit tells only on which side of the number the result lay.

Type in all cases: functional
For test [1], the system named is Clostridioides difficile. As to the kind of experiment: Antimicrobial activity against Clostridium difficile 630D harboring GyrA Ala118Val mutant gene selected after 8 ug/ml of levofloxacin by Etest method. The method in brief: (§1)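 Stable in vitro-selected mutant tested for gatifloxacin susceptibility by Etest, per the manufacturer's instructions, with an 8 μg/ml breakpoint. For selection, the parent was grown in antibiotic-free brain heart infusion (BHI) for 24 h at 35°C under anaerobic conditions. […] Later steps used double the MIC. Stability was confirmed by three subcultures.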

Test [2] deals with Clostridioides difficile. Briefly: Antimicrobial activity against Clostridium difficile BI2B selected after 4 ug/ml of levofloxacin by Etest method. The method, boiled down:
as §1

Test [3] concerns Clostridioides difficile. As to the kind of experiment: Antimicrobial activity against Clostridium difficile C253A selected after 4 ug/ml of levofloxacin by Etest method. The method in brief: as §1
The test system of test [4] is Clostridioides difficile. Briefly: Antimicrobial activity against Clostridium difficile A422I harboring GyrA Thr82Ile and GyrB Leu451Phe mutant genes selected after 8 ug/ml of levofloxacin by Etest method. The method in brief:
as §1

Test [5] deals with Clostridioides difficile. Briefly: Antimicrobial activity against Clostridium difficile CD5e harboring GyrB Ser416Ala mutant gene selected after 4 ug/ml of moxifloxacin by Etest method.
Test [6] relates to Clostridioides difficile. As to the kind of experiment: Antimicrobial activity against Clostridium difficile BI2b harboring GyrB Arg447Lys mutant gene selected after 2 ug/ml of moxifloxacin by Etest method. The method in brief:
as §1

For test [7], the system named is Clostridioides difficile. Briefly: Antimicrobial activity against Clostridium difficile BI2F harboring GyrB Glu466Lys mutant gene selected after 8 ug/ml of levofloxacin by Etest method. The method, boiled down: as §1
The test system of test [8] is Clostridioides difficile. Briefly: Antimicrobial activity against Clostridium difficile 630a selected after 2 ug/ml of moxifloxacin by Etest method. The method in brief: as §1
Test [9] has as its system Clostridioides difficile. As to the kind of experiment: Antimicrobial activity against Clostridium difficile CD5C harboring GyrB Ser416Ala mutant gene selected after 4 ug/ml of levofloxacin by Etest method.
Test [10] has as its system Clostridioides difficile. As to the kind of experiment: Antimicrobial activity against Clostridium difficile A422h harboring GyrA Asp81Asn mutant gene selected after 8 ug/ml of moxifloxacin by Etest method. The method, boiled down: as §1
The subject of test [11] is Clostridioides difficile. Briefly: Antimicrobial activity against Clostridium difficile A422A selected after 4 ug/ml of levofloxacin by Etest method. The method, boiled down: as §1
Test [12] has as its system Clostridioides difficile. As to the kind of experiment: Antimicrobial activity against Clostridium difficile A422c selected after 2 ug/ml of moxifloxacin by Etest method. The method in brief: as §1
Test [13] deals with Clostridioides difficile. As to the kind of experiment: Antimicrobial activity against Clostridium difficile C253 expressing tcdA and tcdB gene by Etest method. The method, boiled down:
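Parent clinical or nontoxigenic isolate tested for gatifloxacin susceptibility by Etest, run per the manufacturer's instructions; a fluoroquinolone breakpoint of 8 μg/ml was applied.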

Test [14] has as its system Clostridioides difficile. As to the kind of experiment: Antimicrobial activity against Clostridium difficile A422H harboring GyrA Thr82Ile and GyrB Leu451Phe mutant genes selected after 8 ug/ml of levofloxacin by Etest method. The method in brief: as §1
In test [15] the test system is Clostridioides difficile. As to the kind of experiment: Antimicrobial activity against Clostridium difficile C253D selected after 8 ug/ml of levofloxacin by Etest method.
Test [16] deals with Clostridioides difficile. As to the kind of experiment: Antimicrobial activity against Clostridium difficile BI2f harboring GyrB Arg447Lys and Asp426Asn mutant gene selected after 32 ug/ml of moxifloxacin by Etest method. The method, boiled down: as §1
Test [17] relates to Clostridioides difficile. As to the kind of experiment: Antimicrobial activity against Clostridium difficile CD5A harboring GyrB Ser416Ala mutant gene selected after 4 ug/ml of levofloxacin by Etest method.
Test [18] deals with Clostridioides difficile. Briefly: Antimicrobial activity against Clostridium difficile CD5E harboring GyrB Ser416Ala mutant gene selected after 8 ug/ml of levofloxacin by Etest method.
For test [19], the system named is Clostridioides difficile. As to the kind of experiment: Antimicrobial activity against Clostridium difficile C253F selected after 8 ug/ml of levofloxacin by Etest method.
Test [20] has as its system Clostridioides difficile. Briefly: Antimicrobial activity against Clostridium difficile BI2C selected after 4 ug/ml of levofloxacin by Etest method. The method, boiled down: as §1
For test [21], the system named is Clostridioides difficile. Briefly: Antimicrobial activity against Clostridium difficile CD5F harboring GyrB Ser416Ala mutant gene selected after 8 ug/ml of levofloxacin by Etest method.
Test [22] has as its system Clostridioides difficile. Briefly: Antimicrobial activity against Clostridium difficile A422E harboring GyrB Leu451Phe mutant gene selected after 8 ug/ml of levofloxacin by Etest method. The method in brief:
as §1

Test [23] concerns Clostridioides difficile. As to the kind of experiment: Antimicrobial activity against Clostridium difficile CD25 expressing tcdA, tcdB gene and GyrB Ser416Ala mutant gene by Etest method.
In test [24] the test system is Clostridioides difficile. As to the kind of experiment: Antimicrobial activity against Clostridium difficile 630h harboring GyrB […] mutant gene selected after 8 ug/ml of moxifloxacin by agar dilution method. In general terms: In agar dilution, organisms are placed on agar that contains the substance at set levels.
Test [25] concerns Clostridioides difficile. Briefly: Antimicrobial activity against Clostridium difficile C253A selected after 4 ug/ml of levofloxacin by agar dilution method.
For test [26], the system named is Clostridioides difficile. As to the kind of experiment: Antimicrobial activity against Clostridium difficile BI2d harboring GyrB Arg447Lys and Asp426Asn mutant gene selected after 32 ug/ml of moxifloxacin by agar dilution method.
The test system of test [27] is Clostridioides difficile. Briefly: Antimicrobial activity against Clostridium difficile BI2A selected after 4 ug/ml of levofloxacin by agar dilution method.
Test [28] relates to Clostridioides difficile. Briefly: Antimicrobial activity against Clostridium difficile C253c selected after 2 ug/ml of moxifloxacin by agar dilution method.
For test [29], the system named is Clostridioides difficile. As to the kind of experiment: Antimicrobial activity against Clostridium difficile C253b selected after 2 ug/ml of moxifloxacin by agar dilution method.
Test [30] concerns Clostridioides difficile. Briefly: Antimicrobial activity against Clostridium difficile 630d selected after 4 ug/ml of moxifloxacin by agar dilution method.
Test [31] relates to Clostridioides difficile. Briefly: Antimicrobial activity against Clostridium difficile CD5b harboring GyrB Ser416Ala mutant gene selected after 2 ug/ml of moxifloxacin by agar dilution method.
In test [32] the test system is Clostridioides difficile. As to the kind of experiment: Antimicrobial activity against Clostridium difficile A422I harboring GyrA Thr82Ile and GyrB Leu451Phe mutant genes selected after 8 ug/ml of levofloxacin by agar dilution method.
Test [33] deals with Clostridioides difficile. As to the kind of experiment: Antimicrobial activity against Clostridium difficile A422e selected after 4 ug/ml of moxifloxacin by agar dilution method.
Test [34] deals with Clostridioides difficile. Briefly: Antimicrobial activity against Clostridium difficile CD5f harboring GyrB Ser416Ala mutant gene selected after 4 ug/ml of moxifloxacin by agar dilution method.
The test system of test [35] is Clostridioides difficile. As to the kind of experiment: Antimicrobial activity against Clostridium difficile C253e selected after 4 ug/ml of moxifloxacin by agar dilution method.
Test [36] deals with Clostridioides difficile. Briefly: Antimicrobial activity against Clostridium difficile 630 expressing tcdA and tcdB gene by agar dilution method.
Test [37] has as its system Clostridioides difficile. Briefly: Antimicrobial activity against Clostridium difficile BI2E harboring GyrB Glu466Lys mutant gene selected after 8 ug/ml of levofloxacin by agar dilution method.
For test [38], the system named is Clostridioides difficile. Briefly: Antimicrobial activity against Clostridium difficile A422B selected after 4 ug/ml of levofloxacin by agar dilution method.
For test [39], the system named is Clostridioides difficile. As to the kind of experiment: Antimicrobial activity against Clostridium difficile 630c selected after 2 ug/ml of moxifloxacin by agar dilution method.
Test [40] deals with Clostridioides difficile. As to the kind of experiment: Antimicrobial activity against Clostridium difficile CD5i harboring GyrA Ala118Ser, Thr82Ala and GyrB Ser416Ala mutant genes selected after 8 ug/ml of moxifloxacin by agar dilution method.

As usually defined, the MIC is the smallest concentration in the dilution series that meets the test's criterion for growth inhibition.

As to `COc1c(N2CCNC(C)C2)c(F)cc2c(=O)c(C(=O)O)cn(C3CC3)c12` (stereo not given) [GATIFLOXACIN], the MIC with Clostridioides difficile [1] was 3 µg/mL; in the test on Clostridioides difficile [2] it was 2 µg/mL; in the test with Clostridioides difficile [3], 0.5 µg/mL; with Clostridioides difficile [4], no less than 32 µg/mL; in the test with Clostridioides difficile [5], 0.75 µg/mL; in the test with Clostridioides difficile [6], 1.5 µg/mL. Moreover, the minimal inhibitory concentration (MIC) in the test with Clostridioides difficile [7] was no less than 32 µg/mL; in the test on Clostridioides difficile [8], 0.75 µg/mL; in the test with Clostridioides difficile [9], 0.5 µg/mL; in the test on Clostridioides difficile [10] it was no less than 32 µg/mL; in the test with Clostridioides difficile [11], 1 µg/mL; in the test with Clostridioides difficile [12] it was 1.5 µg/mL. Further, the MIC in the test on Clostridioides difficile [13] is 0.5 µg/mL (≈ 1.33 µM); in the test with Clostridioides difficile [14], no less than 32 µg/mL; with Clostridioides difficile [15], 1 µg/mL; with Clostridioides difficile [16], 6 µg/mL; in the test with Clostridioides difficile [17] it was 0.5 µg/mL; in the test with Clostridioides difficile [18], 2 µg/mL. Moreover, the minimal inhibitory concentration (MIC) was determined as 1 µg/mL in the test with Clostridioides difficile [19]; 2 µg/mL in the test on Clostridioides difficile [20]; 2 µg/mL with Clostridioides difficile [21]; 2 µg/mL with Clostridioides difficile [22]; 0.5 µg/mL (≈ 1.33 µM) with Clostridioides difficile [23].

For the molecule `C[C@H]1COc2c(N3CCN(C)CC3)c(F)cc3c(=O)c(C(=O)O)cn1c23.C[C@H]1COc2c(N3CCN(C)CC3)c(F)cc3c(=O)c(C(=O)O)cn1c23.O` [LEVOFLOXACIN], the MIC in the test on Clostridioides difficile [24] was 64 µg/mL; with Clostridioides difficile [25] it was 1 µg/mL; with Clostridioides difficile [26], 64 µg/mL; in the test on Clostridioides difficile [27], 1 µg/mL; in the test on Clostridioides difficile [28] it was 4 µg/mL; in the test with Clostridioides difficile [29], 4 µg/mL. The minimal inhibitory concentration (MIC) in the test on Clostridioides difficile [30] is 4 µg/mL; in the test with Clostridioides difficile [31], 2 µg/mL; in the test with Clostridioides difficile [32], 64 µg/mL; in the test on Clostridioides difficile [33], 4 µg/mL; in the test on Clostridioides difficile [34], 2 µg/mL; with Clostridioides difficile [35], 4 µg/mL. Besides, the MIC is 2 µg/mL in the test on Clostridioides difficile [36]; 16 µg/mL in the test with Clostridioides difficile [37]; 1 µg/mL with Clostridioides difficile [38]; 4 µg/mL in the test with Clostridioides difficile [39]; 64 µg/mL in the test on Clostridioides difficile [40].
